Laboratory results: ChEMBL document CHEMBL2346608, “New annelated thieno[2,3-e][1,2,3]triazolo[1,5-a]pyrimidines, with potent anticancer activity, designed through VLAK protocol” (2013)

Assays:
Format in all cases: functional
[1] = system: SK-MEL-2; assay: Antiproliferative activity against human SK-MEL-2 cells after 48 hrs by sulforhodamine B assay; conditions: SK-MEL-2, 48 h; for TGI: read-out: pTGI (converted)
How it was run: (§1)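 Cells grown in RPMI 1640 with 5% FBS and 2 mM L-glutamine, plated at 5000–40,000 cells/well and preincubated 24 h at 37 °C, 5% CO2. Five drug concentrations (10-fold or ½-log dilutions from DMSO stocks) applied for 48 h. TCA-fixed (final 10% adherent, 16% suspension), SRB-stained, A515 read. Growth versus time-zero and control wells gave GI50, TGI, LC50.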

[2] = system: SR; assay: Antiproliferative activity against human SR cells after 48 hrs by sulforhodamine B assay; conditions: for TGI: read-out: pTGI (converted)
How it was run: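 Cells in RPMI 1640 with 5% FBS and 2 mM L-glutamine were seeded at 5000–40,000/well according to doubling time and preincubated 24 h at 37 °C in 5% CO2. Time-zero plates were TCA-fixed when drug was added. Five 10-fold or ½-log dilutions from DMSO stocks were added for 48 h. After SRB staining, A515 was read and GI50 derived from [(Ti−Tz)/(C−Tz)]×100 = 50.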

[3] = system: IGROV-1; assay: Antiproliferative activity against human IGROV1 cells after 48 hrs by sulforhodamine B assay; conditions: IGROV-1, 48 h; for TGI: read-out: pTGI (converted); how it was run: as §1
[4] = system: BT-549; assay: Antiproliferative activity against human BT549 cells after 48 hrs by sulforhodamine B assay; conditions: BT-549, 48 h; how it was run: as §1

Structure (SMILES) | GI50 [1] [µM] | LC50 [1] [µM] | TGI [1] [µM] | GI50 [2] [µM] | LC50 (50% lethal concentration) [2] [µM] | TGI [2] [µM] | GI50 [3] [µM] | LC50 [3] [µM] | TGI [3] [µM] | GI50 [4] [µM] | CC50 ([4]; read-out: pLC50 (the source's name) (converted)) [µM] | TGI ([4]; read-out: pTGI (converted)) [µM]
CN1CCN(CCCn2c(=O)c3sc4ncccc4c3n3nnc(-c4ccccc4)c23)CC1 | 8.71 | 31.6 | 16.6 | 1.1 | 12 | 2.57 | 5.89 | 32.4 | 13.8 | – | – | –
O=C(CCCn1c(=O)c2sc3ccccc3c2n2nnc(-c3ccccc3)c12)NCCc1c[nH]cn1 | – | – | – | – | – | – | – | – | – | 17.4 | > 100 | 41.7
O=C(CCCn1c(=O)c2sc3ncccc3c2n2nnc(-c3ccccc3)c12)NCCc1c[nH]cn1 | 17.8 | 85.1 | 38.9 | 2.51 | > 100 | 6.17 | 9.55 | 75.9 | 27.5 | – | – | –
